Measured values of several laboratories.
Each line is one published result; the experiments were not run side by side.
Target: Mitogen-activated protein kinase kinase kinase 5 (MAP3K5, Homo sapiens, UniProt Q99683)
Residues used in one study (Q99683 1-1374): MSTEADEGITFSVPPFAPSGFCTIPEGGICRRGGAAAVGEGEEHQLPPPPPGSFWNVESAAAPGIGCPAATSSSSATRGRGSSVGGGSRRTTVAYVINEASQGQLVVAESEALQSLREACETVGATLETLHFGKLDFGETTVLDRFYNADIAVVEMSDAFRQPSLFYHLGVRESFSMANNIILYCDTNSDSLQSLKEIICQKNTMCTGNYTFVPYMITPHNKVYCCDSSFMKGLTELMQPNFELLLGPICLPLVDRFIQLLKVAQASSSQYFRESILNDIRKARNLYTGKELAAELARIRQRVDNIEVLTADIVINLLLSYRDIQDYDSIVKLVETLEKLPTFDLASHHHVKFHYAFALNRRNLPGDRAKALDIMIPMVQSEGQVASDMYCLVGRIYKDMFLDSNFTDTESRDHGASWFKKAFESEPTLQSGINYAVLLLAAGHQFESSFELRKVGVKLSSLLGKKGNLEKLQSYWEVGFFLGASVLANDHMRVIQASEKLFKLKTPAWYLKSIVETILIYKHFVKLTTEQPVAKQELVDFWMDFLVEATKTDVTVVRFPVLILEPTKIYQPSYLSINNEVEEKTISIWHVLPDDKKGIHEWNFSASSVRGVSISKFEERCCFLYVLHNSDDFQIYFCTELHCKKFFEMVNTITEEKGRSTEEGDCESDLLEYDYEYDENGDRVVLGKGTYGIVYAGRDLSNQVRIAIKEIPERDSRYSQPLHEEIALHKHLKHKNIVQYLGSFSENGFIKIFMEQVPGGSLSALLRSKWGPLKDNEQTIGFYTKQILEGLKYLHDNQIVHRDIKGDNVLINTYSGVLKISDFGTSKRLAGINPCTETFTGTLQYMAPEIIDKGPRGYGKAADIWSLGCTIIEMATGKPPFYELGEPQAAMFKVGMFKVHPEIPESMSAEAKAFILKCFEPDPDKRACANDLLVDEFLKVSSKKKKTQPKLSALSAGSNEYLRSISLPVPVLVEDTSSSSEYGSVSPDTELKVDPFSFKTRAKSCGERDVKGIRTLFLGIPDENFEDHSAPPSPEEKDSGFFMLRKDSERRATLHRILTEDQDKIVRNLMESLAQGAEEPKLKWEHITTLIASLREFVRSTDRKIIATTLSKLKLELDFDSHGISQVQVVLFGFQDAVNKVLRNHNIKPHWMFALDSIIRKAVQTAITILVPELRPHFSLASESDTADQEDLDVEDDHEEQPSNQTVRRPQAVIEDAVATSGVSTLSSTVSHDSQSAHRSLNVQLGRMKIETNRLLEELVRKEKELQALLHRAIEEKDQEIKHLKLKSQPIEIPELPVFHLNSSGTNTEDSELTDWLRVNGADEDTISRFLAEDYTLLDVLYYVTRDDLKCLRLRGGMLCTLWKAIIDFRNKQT

| SMILES | read-out | action | technique | concentration | quantity | result |
| --- | --- | --- | --- | --- | --- | --- |
| Cn1cc(-c2cc(F)cc(N3CCn4c(cc5c4CCCC5)C3=O)c2CO)cc(Nc2ccc(N3CCN(C4COC4)CC3)cn2)c1=O | enzyme activity | inhibitor |  | 0.1 µM | inhibition | 2% |
| N#CC1(c2ccccn2)CCN(Cc2cc(C(=O)O)c(=O)n3ccccc23)CC1 | cell-free assay |  | competition with immobilised ligand | 1 µM | remaining binding | 75% |
| Cn1cc(-c2cccc(N3CCc4c(sc5c4CC(C)(C)C5)C3=O)c2CO)cc(Nc2ccncn2)c1=O | enzyme activity | inhibitor |  | 1 µM | inhibition | 14% |
| O=c1[nH]c2ccccc2n1C1CCN(Cc2ccc(-c3[nH]c4cc5ncnc5cc4nc3-c3ccccc3)cc2)CC1 | cell-free assay |  |  | 0.5 µM | remaining signal | 93.8% |
| COc1ncccc1-c1cnn2ccc(N3CCN(C(=O)OC(C)C)CC3)nc12 | binding |  | competition with immobilised ligand | 1 µM | remaining binding | 73% |
| COc1cc(Nc2ncc(F)c(Nc3ccc4c(n3)NC(=O)C(C)(C)O4)n2)cc(OC)c1OC | binding |  | competition with immobilised ligand | 10 µM | inhibition | 0% |
| CC(C)(C)c1cc(C=C(C#N)C#N)cc(Br)c1O | enzyme activity | inhibitor |  | 0.5 µM | remaining activity | 100% |
| Cn1cncc1[C@@](O)(COc1ccc(C#N)cc1-c1ccc(OC(F)(F)F)cc1)c1ccc(C#N)cc1 | cell-free assay |  | competition with immobilised ligand | 1 µM | remaining binding | 91% |
| Cc1nn(C)cc1-c1nc2c(N3CCN(Cc4ccc(Cl)cc4)CC3)c(Cl)cnc2[nH]1 | binding |  | competition with immobilised ligand | 1 µM | remaining binding | 100% |
| Nc1ncc(-c2nc(N3CCOCC3)nc(N3CCOCC3)n2)c(C(F)F)n1 | binding |  | competition with immobilised ligand | 10 µM | remaining binding | 92% |
